Source: PubChem BioAssay
In the library only some 0.64% were active in any assay of this set; here they are far more common.
TNAP inh hi DEA = human TNAP enzyme inhibitors, primary screen, biochemical, luminescent, high phosphate acceptor level, uHTS; 200,000 compounds, 0.03% hits; Alkaline phosphatase, tissue-nonspecific isozyme (Homo sapiens), P05186; purified TNAP, CDP-star luminescence, 1 M DEA; AID 1135, 2008; inhibition, % at 20 µM;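 active = over 50% inhibition of tissue-nonspecific alkaline phosphatase at 20 µM in the single-dose screen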
TNAP act hi DEA = TNAP activators at high phosphate acceptor level, primary screen, biochemical, luminescence, uHTS. Alkaline phosphatase, tissue-nonspecific isozyme (Homo sapiens), P05186. purified TNAP, CDP-star luminescence, 1 M DEA, 30 min; stronger effect = higher value; 0 = EDTA background, 1 = DMSO-only activity. activation factor at 20 µM. 200,000 tested, under 10 active;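 active = activation factor at least 2 at 20 µM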
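Dosing: 20 µM single point. System: human TNAP. Amount: TNAP 1/800 final. Incubation: 30 min, room temperature. Read-out: TNAP activation factor scaled between EDTA and DMSO control wells. Signal: luminescence from CDP-star hydrolysis. Medium: 1 M DEA, pH 9.8, Mg2+, Zn2+. Control set: EDTA negative control, DMSO positive control.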
PMI act hi M6P = human PMI activators, high substrate, primary screen, biochemical, fluorescence intensity, near-saturating mannose 6-phosphate; AID 1216, 2008; 190,000 compounds, 0.34% hits; coupled PMI enzyme assay, resazurin fluorescence, 20 min; stronger effect = higher value; 1 = untreated enzyme, 0 = substrate-free blank; activation factor at 20 µM;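 active = activation factor of 2 or more at 20 µM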
Target sequence (P34949 whole entry, looked up): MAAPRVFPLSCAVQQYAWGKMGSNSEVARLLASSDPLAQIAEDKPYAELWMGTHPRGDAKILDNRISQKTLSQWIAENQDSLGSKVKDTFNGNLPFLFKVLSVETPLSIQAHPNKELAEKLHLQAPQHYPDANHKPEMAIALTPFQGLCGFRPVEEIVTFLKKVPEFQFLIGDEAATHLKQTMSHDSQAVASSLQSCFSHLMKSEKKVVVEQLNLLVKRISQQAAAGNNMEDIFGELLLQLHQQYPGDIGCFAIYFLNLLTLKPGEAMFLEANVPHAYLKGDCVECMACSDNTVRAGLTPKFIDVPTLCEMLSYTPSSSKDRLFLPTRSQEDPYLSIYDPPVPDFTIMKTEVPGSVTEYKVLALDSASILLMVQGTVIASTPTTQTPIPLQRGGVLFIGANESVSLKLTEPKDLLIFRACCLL
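Technique: Diaphorase-driven resazurin-to-resorufin fluorescence, excitation 544, emission 590 nm | Assay system: Human PMI in coupled enzyme assay | Times: Enzyme reaction with compound 20 min at room temperature | Medium: HEPES-buffered pH 7.4 with magnesium and detergent | Reagent: Mannose-6-phosphate 1.0 mM (near-saturating) plus 0.22 mM NADP+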
PMI act = activators of human PMI, primary screen, biochemical, fluorescence intensity, near-Km mannose 6-phosphate; activation factor at 20 µM; 190,000 compounds, 0.005% hits; Mannose-6-phosphate isomerase (Homo sapiens), P34949; purified human PMI, coupled resazurin fluorescence, 20 min; stronger effect = higher value; 1 = vehicle control, 0 substrate-free wells;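 active = activation factor of 2 or more at 20 µM, relative to plate controls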
TNAP inh noacc = human TNAP enzyme inhibitors, primary screen, biochemical, luminescent, no phosphate acceptor, uHTS; purified TNAP, CDP-star luminescence, 30 min; inhibition, % at 20 µM; 200,000 compounds, 0.26% hits;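 active = tissue-nonspecific alkaline phosphatase inhibition above about 50% at 20 µM in the single-dose screen, limit read from the data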
A number is an active result; n = inactive.

SMILES	TNAP inh hi DEA	TNAP act hi DEA	PMI act hi M6P	PMI act	TNAP inh noacc
CCc1ccc(/C(C)=N\Nc2ccc([N+](=O)[O-])cc2)cc1	n	n	n	n	n
O/N=C/c1ccc2ccccc2c1	n	n	n	n	n
CC(C)CSC1=NSC2=NC(=O)/C(=C\c3coc4ccccc4c3=O)C(=N)N12	n	n	2	n	n
CCn1c(SCC(=O)Nc2sc3c(c2C#N)CCCC3)nnc1-c1ccco1	53	n	n	n	n
CSCCC(N=C(NS(=O)(=O)c1ccc(Br)cc1)c1ccccc1)C(=O)O (configuration not stated)	n	n	n	n	n
C/C(=N\NC(=O)c1cccc(N/N=C(\C)c2ccncc2)c1)c1ccncc1	n	n	2.5	n	n
C/C(=N\Nc1cccc(C(F)(F)F)c1)c1ccc(O)cc1	n	n	2.1	n	n
COc1ccc(NC(=O)N/C=C/c2ccco2)cc1	n	n	2.2	n	n
Cn1c(=O)c2[nH]c(N3CCN(c4ccccn4)CC3)nc2n(C)c1=O	n	n	n	n	n
CSC1=NSC2=NC(=O)/C(=C\c3coc4ccccc4c3=O)C(=N)N12	n	n	n	n	n
CCn1c(SCC(=O)Nc2sc3c(c2C#N)CCC(C(C)(C)C)C3)nnc1-c1ccco1 (configuration not stated)	n	n	n	n	n
Cc1cc(C)n2[nH]c(=O)c(N=Nc3ccc(S(N)(=O)=O)cc3)c2n1	n	n	n	n	91
C/C(=N\NC(=O)c1cccc([N+](=O)[O-])c1)c1ccncc1	n	n	n	n	n
C/C(=N\NC(=O)c1cccc(N/N=C(\C)c2ccccc2)c1)c1ccccc1	n	n	2.7	n	n
CC1=NN(c2ccc(C)cc2)C(=O)/C1=C\C=C\c1ccccc1	n	n	n	n	n
Cc1ccc(S(=O)(=O)NCCC(=O)Nc2cccc(Cl)c2)cc1	n	n	n	n	n
COc1cc(NC(=O)c2cccc(COCC(F)(F)C(F)F)c2)cc(OC)c1OC	n	n	n	n	n
Cc1ccc(N=Nc2c(=O)[nH]n3c(C)cc(C)nc23)cc1	n	n	n	n	n
COc1cccc(NC(=O)CN(C)C(=O)COc2ccc3ccccc3c2)c1	n	n	n	n	n
CC(C)c1ccccc1NC(=O)c1cccc(NC(=O)c2ccccc2)c1	n	n	n	n	n
O=C1CC(/C=C/c2ccncc2)=Nc2ccccc2N1	n	n	2.1	n	n
CCOC(=O)C(NS(=O)(=O)c1ccccc1)(C(F)(F)F)P(=O)(OCC(C)C)OCC(C)C (configuration not stated)	n	n	2	n	n
CCOC(=O)C1=NN(N=O)C2(CC(=O)N(c3cc(C)cc(C)c3)C2=O)C1 (configuration not stated)	n	n	2.2	n	n
C/C(=N\Nc1ccc([N+](=O)[O-])cc1)c1ccc(N)cc1	n	n	2.3	n	n
Cc1cc(C(F)(F)F)nc(SCCN2CCOCC2)c1C#N	n	n	2.2	n	n
O=C(O)c1ccccc1-n1c(-c2ccccc2)cc2c1CCCC2=O	n	n	n	n	n
O=C(N/N=C/c1ccc(O)c(O)c1)c1ccc(CSc2cccc3cccnc23)cc1	n	n	n	n	57
CCOC(=O)C(NCc1ccccc1)(NC(=O)c1ccccc1)C(F)(F)F (configuration not stated)	n	n	n	n	n
Cc1cccc(C)c1NC(=O)C(NC(=O)CN1C(=O)c2ccccc2C1=O)c1ccccc1 (configuration not stated)	n	n	n	n	n
COC(=O)C1=NN(C(C)=O)C2(CC(=O)N(c3cc(C)cc(C)c3)C2=O)C1 (configuration not stated)	n	n	n	n	n
